UPR CHOP act: activators of apoptotic arm of unfolded protein response (CHOP); 330,000 tested, 0.34% active; CHO-CHOP luciferase reporter, UPR activation, luminescence; percent of tunicamycin response over DMSO baseline; activation, % at 10 µM;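 active = at 10 µM dose, activation of 40% or more, normalized to positive control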;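 note: 100% = tunicamycin at 10 µg/mL and 0% = DMSO alone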
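Evaluation: % reporter activation, DMSO baseline versus tunicamycin full activation; System: CHO-CHOP luciferase reporter cell line; Input: 500 cells/well; Incubation: 6 h compound treatment, 37 °C; Measured by: Steady-Glo luciferase luminescence; Dosing: one dose, 10 µM in 0.5% DMSO; Buffer or medium: F12 medium, 10% FBS; Benchmarks: positive tunicamycin 10 µg/mL, negative DMSO alone.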
XBP1 UPR activ: activators of adaptive arm of unfolded protein response (XBP1); 330,000 tested, 0.33% active; activation, % at 20 µM; CHO-XBP1 luciferase reporter, IRE1-XBP1 UPR activation, luminescence; percent of tunicamycin response, DMSO as zero;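 active = versus positive control, 20 µM dose yields 30% or more activation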;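 note: 100% = tunicamycin at 10 µg/mL and 0% = DMSO only wells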
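Test system: CHO-XBP1 luciferase reporter cells | Buffer or medium: Serum-containing F12 medium, 10% FBS | Schedule: 6 h compound exposure at 37 °C, 5% CO2 | Detection: Steady-Glo luciferase glow luminescence, 10 min after reagent addition | Read-out basis: Activation, % of tunicamycin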
B2AR ag: activates human beta-2 adrenergic receptor causing internalization; P07550; Am2.2-beta2AR cells, FAP receptor internalization, flow cytometry; response, % (test concentration not listed); 340,000 tested, 0.43% active; AID 504454;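 active = response above a set limit, near 3 SD of response in nonfluorescent compounds, cut at about 42% in these data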
Target sequence (P07550 whole entry, looked up): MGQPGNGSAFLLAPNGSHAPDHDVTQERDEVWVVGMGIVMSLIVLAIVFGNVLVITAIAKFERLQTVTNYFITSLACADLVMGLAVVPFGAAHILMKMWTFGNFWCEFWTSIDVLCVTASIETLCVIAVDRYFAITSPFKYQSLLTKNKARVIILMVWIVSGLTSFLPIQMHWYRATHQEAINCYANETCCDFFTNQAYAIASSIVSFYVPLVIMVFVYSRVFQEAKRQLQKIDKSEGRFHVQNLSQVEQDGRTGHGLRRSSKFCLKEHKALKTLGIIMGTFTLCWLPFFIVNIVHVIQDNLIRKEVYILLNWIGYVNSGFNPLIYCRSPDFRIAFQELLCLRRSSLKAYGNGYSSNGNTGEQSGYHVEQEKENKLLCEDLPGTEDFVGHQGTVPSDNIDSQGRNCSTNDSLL
T cell modulator: modulates CD8 T cell binding to vesicles | 2C CD8+ T cell-vesicle binding, flow cytometry; active compounds read low | response (vesicle binding), % at 7 µM | 330,000 tested, 0.068% active | AID 2052;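 active = response, share of CD8 T cells binding vesicles, and their 90th percentile fluorescence all below set limits, cut at about 80% in these data, passing the limit was not always enough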;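 note: values below 100% mean blocked vesicle binding to the CD8+ T cells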
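incubation = binding step 1.5 h, 37 °C, antibody labelling 20 min, ice | test system = 2C mouse CD8+ T cells | read-out basis = percent CD8+ FL2 mean versus row control | controls = Peptide-free naked vesicles (low) and QL9 vesicles with 0.7% DMSO vehicle (high) | detection = flow cytometry of vesicle-bound cells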
UPR CHOP confirm: apoptotic UPR (CHOP) activation, confirmed | 1,000 tested, 64% active | CHO-CHOP cells, CHOP-luciferase reporter luminescence; percent of tunicamycin response, DMSO as zero | shares compounds with UPR CHOP act | activation, % at 10 µM; in the data active = activation above about 33%;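 note: 0% = DMSO wells and 100% = tunicamycin 10 µg/mL wells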
UPR XBP1 confirm: confirmation of adaptive unfolded protein response (XBP1) activators. 1,000 tested, 63% active. CHO-XBP1 IRE1-XBP1 luciferase reporter, luminescence. shares compounds with XBP1 UPR activ. activation, % at 20 µM. AID 485299;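 active = reporter signal at least 30% of the positive control's activation in two or more of four replicate wells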;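 note: plate controls were DMSO negative control for no effect and tunicamycin 10 µg/mL positive control for full effect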
Beta2AR ag CP1: activates human beta-2 adrenergic receptor; Am2.2-beta2AR cells, FAP surface receptor, flow cytometry; active compounds read low; shares compounds with B2AR ag; 1,100 tested, 25% active; AID 540358; percent response (surface receptor), % at 10 µM;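 active = surface receptor percent response at or below 58%, roughly 3 SD from nonfluorescent compounds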
FAP fluor counter: counter-screen for beta-2AR agonists: fluorescence in Am2.2 cells; calls only at 10 µM; AID 588765; 1,100 tested, under 10 active; shares compounds with B2AR ag; FAP fluorogen flow cytometry, fluorescence counterscreen; active compounds read low;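 active = percent response below a set limit in fluorescence channel 1 and below 50% in channel 8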
The depositor's hits bear a star; i = inactive; · = not tested or not shown. Hits are enriched below; roughly 1% of the tested compounds scored in any of these assays.

SMILES	UPR CHOP act	XBP1 UPR activ	B2AR ag	T cell modulator	UPR XBP1 confirm	others
CCOC(=O)C1=CN(CC)S(=O)(=O)NC1c1ccccc1 (stereo unspecified)	2	0	0	·	·
O=C(NCCc1ccc(O)c(O)c1)C1COc2ccccc2O1 (stereo unspecified)	64*	50*	-2	169	46*	UPR CHOP confirm=9
COc1ccccc1-c1cc(C(F)(F)F)nc(S(=O)(=O)CCCC(=O)Nc2cc(C)on2)n1	20	-7	32	446	·
CCN(CC)c1ccc([C@H]2[C@@H]3CCCC[C@]3(O)CCN2CC(=O)NCc2ccco2)cc1	0	-3	23	349	·	Beta2AR ag CP1=126;FAP fluor counter=i
CCc1cc2c(=O)c(-c3nc4ccccc4n3C)c(C)oc2c(CN2CCCCC2)c1O	-1	-1	-3	84	·
COc1ccccc1-c1cc(C(F)(F)F)nc(S(=O)(=O)CCCC(=O)N2CCCCC2C)n1 (stereo unspecified)	279*	6	35	734	·	UPR CHOP confirm=192*;Beta2AR ag CP1=66;FAP fluor counter=i
CCOC(=O)c1nn(-c2ccc(OCC)cc2)c2nc(-c3ccco3)c(C#N)c(=O)n12	53*	75*	7	363	52*	UPR CHOP confirm=28
COc1ccc(-n2c(C)cc(C(=O)CCl)c2C)cc1	564*	42*	31	531	31*	UPR CHOP confirm=417*
CC(CCc1ccc(O)cc1)NCCc1ccc(O)c(O)c1 (stereo unspecified)	1	0	2	308	·	Beta2AR ag CP1=86;FAP fluor counter=i
COc1ccc(Cl)cc1N(CC(=O)N1CCCCCC1)S(C)(=O)=O	1	-1	1	158	·
O=C(COC(=O)c1ccccc1C(=O)c1ccc(Cl)c([N+](=O)[O-])c1)NC1CCCCCC1	85*	-4	53*	322	·	UPR CHOP confirm=36*;Beta2AR ag CP1=9.7*;FAP fluor counter=i
COc1cccc(NC(=O)C(c2ccccc2)N2CCCCC2)c1 (stereo unspecified)	1	7	-1	199	·	Beta2AR ag CP1=105;FAP fluor counter=i
Cc1cc(C)cc(N2C(=O)CC(Sc3nnnn3-c3ccccc3)C2=O)c1 (stereo unspecified)	56*	-5	51*	321	·	UPR CHOP confirm=28;Beta2AR ag CP1=114;FAP fluor counter=i
Cc1ccc(C)c(C(=O)CN2C(=O)NC3(CCc4ccccc43)C2=O)c1 (stereo unspecified)	-1	0	-28	387	·
CCOC(=O)/C=c1\s/c(=C\c2ccc3cc(OC)ccc3c2)c(=O)n1CC(=O)NCC1CCCO1 (stereo unspecified)	86*	371*	1	368	580*	UPR CHOP confirm=131*
Cc1cc(C)c2c(c1)/C(=c1/sc3n(c1=O)CN(c1ccccc1)CN=3)C(=O)N2	102*	190*	4	483	168*	UPR CHOP confirm=83*
O=C(CSc1nc2[nH]c(=O)cc(O)c2s1)Nc1nncs1	·	·	22	·	·
CC(C)c1nnc(NC(=O)CCS(=O)(=O)c2nc(-c3cccs3)cc(C(F)(F)F)n2)s1	74*	-6	97*	i	·	UPR CHOP confirm=48*;Beta2AR ag CP1=55*;FAP fluor counter=i
Cc1ccc(-c2nc(NC(=O)c3nn(C)cc3[N+](=O)[O-])sc2C)cc1C	65*	13	80*	246	·	UPR CHOP confirm=68*;Beta2AR ag CP1=48*;FAP fluor counter=i
CCOC(=O)C(=O)NCc1ccc(/C=C2/N=C(C)C(C(=O)OCC)=C2O)o1	-1	-2	-3	270	·
CCCn1c(SCc2nc3sc(C)c(C)c3c(=O)[nH]2)nc2ccccc2c1=O	-2	78*	-9	598	180*
COc1ccc(N=c2oc3c(OC)cccc3cc2C(=O)NCc2ccco2)cc1OC	76*	45*	17	328	17	UPR CHOP confirm=45*
O=C1C=CC(=O)N1c1ccc2c(c1)Cc1cc(F)ccc1-2	·	·	4	·	·
Cc1cc(C)n(C(C)CC(=O)Nc2ccc(-c3ccno3)cc2)n1 (stereo unspecified)	1	-2	2	400	·
Cc1cc(Nc2nc3c(c(=O)n(C)c(=O)n3C)n2C)n(-c2ccc(Cl)cc2)n1	-2	-2	6	263	·
SMILES	UPR CHOP act	XBP1 UPR activ	B2AR ag	T cell modulator	UPR XBP1 confirm	others
O=C(NCCc1ccccc1)C(=O)c1c[nH]c2ccccc12	4	-6	3	180	·
CC1=NN(c2ccc(C)c(C)c2)C(=O)/C1=C/c1ccc2c(c1)n(C)c(=O)n2C	1	-2	21	481	·
O=S(=O)(Nc1cccc2ncccc12)c1cccs1	49*	-8	44*	386	·	UPR CHOP confirm=-4;Beta2AR ag CP1=89;FAP fluor counter=i
COc1cc([N+](=O)[O-])cc(/C=N/NC(=O)c2ccc(NC(=O)c3ccc(C)cc3)cc2)c1O	49*	38*	36	·	44*	UPR CHOP confirm=64*
O=C(NCc1cccnc1)/C(=C/c1ccc(-c2cccc(C(F)(F)F)c2)o1)NC(=O)c1ccccc1	5	3	2	646	·
Clc1ccc(-n2nnnc2Sc2ncnc3sccc23)cc1	89*	-9	54*	480	·	UPR CHOP confirm=112*;Beta2AR ag CP1=35*;FAP fluor counter=i
Cc1ccc(NC(=S)N(Cc2ccc(Cl)cc2)Cc2ccc(C(=O)O)cc2)cc1Cl	0	7	3	251	·
CCOC(=O)c1sc(NC(=O)CN2C(=O)NC3(CC(C)CC(C)(C)C3)C2=O)c(C(=O)OCC)c1C (stereo unspecified)	2	-2	5	180	·
Cc1ccc(C)c(NC(=S)c2ccccn2)c1	125*	33*	-2	276	13	UPR CHOP confirm=112*;Beta2AR ag CP1=114;FAP fluor counter=i
O=S(=O)(Nc1cccc2cccnc12)c1ccccc1	368*	-9	46*	784	·	UPR CHOP confirm=58*;Beta2AR ag CP1=90;FAP fluor counter=i
COc1ccccc1N=c1oc2c(OC)cccc2cc1C(=O)NCc1ccco1	76*	69*	1	285	17	UPR CHOP confirm=67*
COc1ccc(NS(=O)(=O)c2cc3c(cc2C)N(C)CCO3)cc1	2	-4	0	530	·
COc1cc(C(=O)Oc2c(CN3CCOCC3)cc(Cl)c3cccnc23)cc(OC)c1OC	62*	24	-14	528	·	UPR CHOP confirm=56*;Beta2AR ag CP1=98;FAP fluor counter=i
CCOc1ccc(OCC(=O)N(CCC2=CCCCC2)c2c(N)n(Cc3ccccc3)c(=O)[nH]c2=O)cc1	2	31*	-3	68	7
O=C(NC1=NCCS1)c1sc2cc(F)ccc2c1Cl	3	1	11	250	·
Clc1ccc(-c2ccc(/C=N/Nc3nncc(-c4ccccc4)n3)o2)cc1	42*	76*	16	236	145*	UPR CHOP confirm=44*
COCCNC(=O)C1CCC(CNS(=O)(=O)c2ccc(F)cc2)CC1 (stereo unspecified)	-1	0	-2	490	·
N#C/C(=C\c1ccc(N2CCOCC2)c([N+](=O)[O-])c1)c1nc2ccccc2[nH]1	2	6	1	246	·
O=C(NCc1cccs1)c1ccc(N2CCCCC2)nc1	4	30	-5	301	21

Source: PubChem (several laboratories)
